In the library only some 2.5% were active in any assay of this set; here they are far more common.
CTSL1 counter – Fasciola hepatica cathepsin L1 inhibitors, primary screen, counter-screen for PFM18AAP inhibitor project, biochemical, QFRET, fluorogenic peptide substrate; recombinant F. hepatica cathepsin L1, Z-Leu-Arg-MCA fluorescence; inhibition, % at 5.96 µM; 0.49% of 300,000 active;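 active = inhibition above the mean of all tested compounds plus 3 SD, set per screening campaign, cut at about 17% in these data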;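 also: 0% = plate median of test compound wells and 100% = 1 µM Z-Phe-Ala-diazomethylketone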
GSTO1 counter – inhibitors of recombinant GSTO1, primary screen, counter-screen for RBBP9 inhibitor project, biochemical, fluorescence polarization; inhibition, % at 5.96 µM; activity-based probe fluorescence polarization; Glutathione S-transferase omega-1 (Homo sapiens), P78417; 1.1% of 300,000 active;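 active = inhibition above the campaign mean inhibition plus 3 SD, cut at about 35% in these data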;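 also: 0% = GSTO1-1 with DMSO and 100% = wells lacking GSTO1-1 enzyme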
Target sequence (P78417 whole entry, looked up): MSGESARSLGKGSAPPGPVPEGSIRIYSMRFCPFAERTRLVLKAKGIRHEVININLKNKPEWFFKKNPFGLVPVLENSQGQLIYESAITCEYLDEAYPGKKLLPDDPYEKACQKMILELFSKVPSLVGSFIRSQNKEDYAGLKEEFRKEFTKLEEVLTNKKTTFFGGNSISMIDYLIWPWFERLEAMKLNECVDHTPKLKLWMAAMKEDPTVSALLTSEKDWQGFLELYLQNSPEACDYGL
PAD4 FP inh – human PAD4 inhibitors, primary screen, biochemical, fluorescence polarization, 1536-well format. recombinant PAD4, RCA probe fluorescence polarization. inhibition, % at 6.36 µM. 0.41% of 330,000 active;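 active = percent inhibition above a cutoff equal to the mean of all tested compounds plus 3 SD, cut at about 15% in these data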;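 also: 0% = PAD4 with RCA probe and DMSO and 100% = probe without PAD4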
PRMT1 FP inh – PRMT1 methyltransferase inhibitors, primary screen, biochemical, fluorescence polarization; Protein arginine N-methyltransferase 1 (Homo sapiens), Q99873; recombinant PRMT1, activity-based probe fluorescence polarization; inhibition, % at 2.79 µM; 1.3% of 370,000 active; AID 652257, 2013;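 active = inhibition above about 21% made by adding two undisclosed values, limit read from the data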
TDP2 absorb – human TDP2 enzyme inhibitors, primary screen, biochemical, epi absorbance, recombinant enzyme; Tyrosyl-DNA phosphodiesterase 2 (Homo sapiens), O95551; T5PNP hydrolysis, p-nitrophenol absorbance 415 nm; inhibition, % at 12.8 µM; 0.34% of 370,000 active; AID 720702, 2013;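 active = inhibition above the mean of all tested compounds plus 3 SD, set per campaign, cut at about 25% in these data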;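 also: 0% = DMSO with enzyme and 100% = buffer with substrate but no TDP2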
Target sequence (O95551 whole entry, looked up): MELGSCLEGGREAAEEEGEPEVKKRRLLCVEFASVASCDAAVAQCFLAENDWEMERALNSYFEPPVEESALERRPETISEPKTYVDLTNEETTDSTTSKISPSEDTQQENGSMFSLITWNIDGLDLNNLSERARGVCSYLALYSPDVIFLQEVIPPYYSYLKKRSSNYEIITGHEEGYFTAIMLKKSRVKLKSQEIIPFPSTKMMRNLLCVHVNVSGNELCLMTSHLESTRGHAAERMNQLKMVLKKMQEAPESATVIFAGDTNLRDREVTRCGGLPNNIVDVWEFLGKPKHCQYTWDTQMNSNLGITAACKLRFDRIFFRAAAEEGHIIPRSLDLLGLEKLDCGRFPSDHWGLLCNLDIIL
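Read-out basis: percent inhibition. System: recombinant human TDP2. Buffer or medium: Mg2+-containing Tris-HCl buffer, pH 7.5. Repeats: single replicate. Timing: reaction 2 h, 37 °C. Benchmarks: high control without enzyme, low control DMSO plus TDP2. Probe or stimulus: 5 mM T5PNP. Doses: 12.8 µM only. Measured by: epi absorbance of p-nitrophenol freed from T5PNP by hydrolysis.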
PRMT1 inh conf – PRMT1 methyltransferase inhibitors, confirmation, biochemical, fluorescence polarization, triplicate; shares compounds with PRMT1 FP inh; recombinant His-PRMT1, activity-based probe fluorescence polarization; inhibition, % at 2.79 µM; 42% of 3,300 active; AID 687036, 2013;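 active = mean inhibition across replicates above the hit cutoff derived for the earlier primary screen, cut at about 22% in these data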
An asterisk follows results filed as active; nt = no result shown.

SMILES | CTSL1 counter | GSTO1 counter | PAD4 FP inh | PRMT1 FP inh | TDP2 absorb | PRMT1 inh conf
C=CCN1C(=O)/C(=c2\sc3nc(=O)c(Cc4ccccc4Cl)nn3c2=O)c2ccccc21 | -1 | 3 | 0 | 27* | -8 | 18
O=C1C(O)=CC(=C(c2ccccc2)c2ccccc2)c2ccccc21 | nt | nt | nt | 42* | 26* | 7
Oc1ccc2c(c1)OCC1(O)Cc3cc(O)c(O)cc3C21 (centres undefined) | nt | nt | nt | 125* | -3 | 119*
O=C(CNc1cccc2ccccc12)N/N=C/c1ccc[nH]1 | -1 | 1 | 4 | 2 | -8 | nt
Cc1c(C(c2cc(O)ccc2O)c2c(C)n(C)n(-c3ccccc3)c2=O)c(=O)n(-c2ccccc2)n1C | nt | nt | nt | 33* | 1 | 6
CC(c1c[nH]c2ccccc12)c1cn(C)c2ccccc12 (centres undefined) | nt | nt | nt | 5 | 5 | nt
Nc1[nH]c(C(=O)c2ccccc2)c(-c2ccccn2)c1C(=O)c1c[nH]c2ccccc12 | nt | nt | nt | 1 | -2 | nt
CCN1CCc2nc(N)sc2C1 | -3 | 7 | -6 | 45* | 4 | 22*
O=c1c2cc(Cl)ccc2oc2nc3n(c(=O)c12)CCCS3 | 1 | -19 | 0 | 63* | -2 | 52*
CCOc1ccc(N2C(=O)CC(N3CCC(O)(c4ccc(Br)cc4)CC3)C2=O)cc1 (centres undefined) | -1 | 2 | -5 | 56* | -10 | -1
CN1CCN(NC(=O)CN2C(=O)S/C(=C\c3c(Cl)cccc3Cl)C2=O)CC1 | 3 | 10 | 5 | 26* | 14 | 8
CC1C(=O)NN=C1c1ccc([N+](=O)[O-])cc1 (centres undefined) | nt | nt | nt | 4 | -1 | nt
Oc1ccc(CNc2ccccc2Cl)c2cccnc12 | nt | nt | nt | 56* | -10 | 65*
O=C(CSc1ccc(Cl)cc1)N1CCN(c2ccc([N+](=O)[O-])cc2Cl)CC1 | 0 | -2 | 6 | 28* | -5 | 0
COc1ccc(N2CSC3=C(C#N)C(c4cccc(OC)c4OC)CC(=O)N3C2)cc1 (centres undefined) | -1 | 3 | -3 | 41* | -8 | 68*
CCSc1nc(=S)cc(C)[nH]1 | -2 | 0 | -8 | 69* | -15 | 41*
CCc1ccc2nc(N(CCN(C)C)C(=O)c3ccc4ncsc4c3)sc2c1 | 5 | 0 | 11 | 43* | 5 | 3
O=C(NCc1ccco1)c1cc(-c2ccncc2)nc2ccccc12 | 4 | 0 | 1 | 0 | 22 | nt
COC(=O)/C=C/S(=O)(=O)c1ccc(NC(C)=O)cc1 | 1 | 5 | -3 | 73* | -8 | 29*
CN1CCN(S(=O)(=O)c2ccc(NC(=O)COc3ccccc3)cc2)CC1 | 9 | -1 | 4 | 0 | 4 | nt
COC(=O)CC1=C(c2ccc([N+](=O)[O-])cc2)CCC1=O | nt | nt | nt | 60* | 6 | 1
Cc1nnc(C)n1N=Cc1ccc(Cl)c([N+](=O)[O-])c1 | nt | nt | nt | 0 | 6 | nt
Cc1cc(Cl)ccc1OCc1n[nH]c(=S)n1C1CCCCC1 | 2 | -9 | -6 | 26* | -9 | 2
CCCCN=Cc1c(C)[nH]n(-c2ccccc2)c1=S | 5 | 15 | -7 | 26* | -8 | 3
COc1ccc(N2C(=O)CC(NCc3cccs3)C2=O)cc1 (centres undefined) | 6 | -3 | 0 | 51* | -13 | 0
SMILES | CTSL1 counter | GSTO1 counter | PAD4 FP inh | PRMT1 FP inh | TDP2 absorb | PRMT1 inh conf
O=c1[nH]c2cc3c(cc2cc1CN(Cc1ccccc1)Cc1nnnn1Cc1ccco1)OCCO3 | nt | nt | nt | 52* | -5 | 20
CN1CCC23c4ccccc4NC1C21CCN(C)C3Nc2ccccc21 | -5 | 4 | 1 | 1 | 0 | nt
C#CCNC(=O)C[C@@H]1C(=O)N(Cc2ccc(OC)cc2)/C2=C/CCCCC[C@@]21C(=O)OCC | nt | nt | nt | -3 | 2 | nt
CCOC(=O)[C@]12CCCC3=C1N(CCC3)C(=O)[C@@H](CC(=O)N1CCN(C(=O)C3CC3)CC1)C2 | nt | nt | nt | -1 | 8 | nt
O=C1CC(NC23CC4CC(CC(C4)C2)C3)C(=O)N1c1ccc2c(c1)OCO2 (centres undefined) | 2 | 1 | 5 | 65* | -2 | 13
Cc1noc(/C=C/c2ccco2)c1S(=O)(=O)N1CCC(C(=O)NCc2ccco2)CC1 | 0 | 2 | -1 | 32* | -4 | 0
Cc1ccc(NC2=CC(=O)C(=O)c3ccccc32)c(C)c1 | nt | nt | -12 | -1 | 13 | nt
O=C(CCn1nnc(-c2cccs2)n1)NCc1ccco1 | nt | nt | nt | 0 | 5 | nt
C=CCN1C(=O)[C@H](CC(=O)NCC2CCCCC2)[C@@]2(C(=O)OCC)CCCC=C12 | nt | nt | nt | -3 | -10 | nt
C=CCn1c(Sc2ncc([N+](=O)[O-])s2)n[nH]c1=O | -1 | 8 | 0 | 75* | 2 | 61*
CN1CCCC(OC(=O)c2ccc(S(=O)(=O)N(C)C)cc2)C1 (centres undefined) | -2 | 0 | 3 | 34* | -3 | -1
CCC(=O)OCCCN1C(=O)CCC12CCC(C)CC2 (centres undefined) | nt | nt | nt | 0 | 9 | nt
O=C(CCN1CCc2ccccc2C(c2ccccc2)C1)c1ccc2c(c1)OCCO2 (centres undefined) | 6 | -14 | -6 | 38* | 7 | 20
CCOc1ccc(OCc2ccc(C(=O)Nc3ccc(Cl)cn3)o2)cc1 | 1 | 0 | 3 | 1 | -2 | nt
O=C(O)Cc1ccc(-c2ccccc2-c2ccccc2)cc1 | -3 | 9 | 1 | -4 | -9 | nt
Nc1c(C(=O)O)sc2nc(-c3ccccc3)c3c(c12)CCCC3 | -2 | -6 | -2 | 27* | -2 | 5
CCOc1ccc(N=c2scc(-c3ccc(OC)cc3)n2CCO)cc1 | 3 | 4 | -2 | 26* | -1 | -1
CN(C(=O)[C@@H]1CC=C[C@@H]2CCN(C3CCCCC3)C(=O)[C@@H]21)c1ccccc1 | nt | nt | nt | -5 | 4 | nt
CCC(C)[C@H](NC(=O)[C@H](CC(C)C)NC(=O)OC(C)(C)C)C(=O)N[C@@H](Cc1ccccc1)C(=O)OC (some centres undefined) | nt | nt | nt | 5 | -6 | nt
COc1ccc2nc(-c3ccccc3)cc(OC)c2c1 | 2 | -5 | -5 | -3 | -5 | nt
Cc1c(Cl)cccc1NC(=O)CSCc1cc(=O)[nH][nH]1 | -2 | 28 | -5 | 28* | 9 | 6
CCC(CO)n1c(SCc2cc(=O)oc3cc(C)ccc23)nc2ccccc2c1=O (centres undefined) | 7 | 2 | 7 | 77* | 2 | 67*
